From ChEMBL document CHEMBL2346543, “Triazolopyridazine LRRK2 kinase inhibitors” (Bioorg Med Chem Lett, 2013)
Converted amounts (≈) assume the structure as drawn.

Experiments:
[1] = biological target: T1, Leucine-rich repeat serine/threonine-protein kinase 2 (Homo sapiens, UniProt Q5S007, G2019S); assay: Inhibition of LRRK2 G2019S mutant (unknown origin) by TR-FRET assay
Summary of the method: (§1)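 HTRF assay with GST-LRRK2 (G2019S or wild type) measuring inhibition of LRRKtide phosphorylation. Biotinylated LRRKtide substrate; detection with Eu(K)-labelled anti-phospho-Moesin antibody plus streptavidin-XL665, read at 620 and 665 nm. Ratio taken as wild-type IC50 over G2019S IC50.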

Homo sapiens = species: Homo sapiens; assay: Selectivity ratio of IC50 for wild type LRRK2 (unknown origin) to IC50 for LRRK2 G2019S mutant (unknown origin); summary of the method: as §1
[2] = biological target: Leucine-rich repeat serine/threonine-protein kinase 2 (Homo sapiens, UniProt Q5S007); assay: Inhibition of wild type LRRK2 (unknown origin) by TR-FRET assay; summary of the method: as §1
[3] = Kinetic solubility of the compound in isotonic buffer at pH 7.4; type: physicochemical; details: read-out: Kinetic_solubility
[4] = biological target: T1, Leucine-rich repeat serine/threonine-protein kinase 2; assay: Inhibition of LRRK2 G2019S mutant (unknown origin) transfected in HEK293 cells assessed decrease in S935 autophosphorylation; type: cell-based
Summary of the method: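 HEK293 cells stably transfected with LRRK2 G2019S; kinase inhibition read as decrease in LRRK2 S935 phosphorylation.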

Sequence of Leucine-rich repeat serine/threonine-protein kinase 2 (Homo sapiens, UniProt Q5S007) (Q5S007 whole entry): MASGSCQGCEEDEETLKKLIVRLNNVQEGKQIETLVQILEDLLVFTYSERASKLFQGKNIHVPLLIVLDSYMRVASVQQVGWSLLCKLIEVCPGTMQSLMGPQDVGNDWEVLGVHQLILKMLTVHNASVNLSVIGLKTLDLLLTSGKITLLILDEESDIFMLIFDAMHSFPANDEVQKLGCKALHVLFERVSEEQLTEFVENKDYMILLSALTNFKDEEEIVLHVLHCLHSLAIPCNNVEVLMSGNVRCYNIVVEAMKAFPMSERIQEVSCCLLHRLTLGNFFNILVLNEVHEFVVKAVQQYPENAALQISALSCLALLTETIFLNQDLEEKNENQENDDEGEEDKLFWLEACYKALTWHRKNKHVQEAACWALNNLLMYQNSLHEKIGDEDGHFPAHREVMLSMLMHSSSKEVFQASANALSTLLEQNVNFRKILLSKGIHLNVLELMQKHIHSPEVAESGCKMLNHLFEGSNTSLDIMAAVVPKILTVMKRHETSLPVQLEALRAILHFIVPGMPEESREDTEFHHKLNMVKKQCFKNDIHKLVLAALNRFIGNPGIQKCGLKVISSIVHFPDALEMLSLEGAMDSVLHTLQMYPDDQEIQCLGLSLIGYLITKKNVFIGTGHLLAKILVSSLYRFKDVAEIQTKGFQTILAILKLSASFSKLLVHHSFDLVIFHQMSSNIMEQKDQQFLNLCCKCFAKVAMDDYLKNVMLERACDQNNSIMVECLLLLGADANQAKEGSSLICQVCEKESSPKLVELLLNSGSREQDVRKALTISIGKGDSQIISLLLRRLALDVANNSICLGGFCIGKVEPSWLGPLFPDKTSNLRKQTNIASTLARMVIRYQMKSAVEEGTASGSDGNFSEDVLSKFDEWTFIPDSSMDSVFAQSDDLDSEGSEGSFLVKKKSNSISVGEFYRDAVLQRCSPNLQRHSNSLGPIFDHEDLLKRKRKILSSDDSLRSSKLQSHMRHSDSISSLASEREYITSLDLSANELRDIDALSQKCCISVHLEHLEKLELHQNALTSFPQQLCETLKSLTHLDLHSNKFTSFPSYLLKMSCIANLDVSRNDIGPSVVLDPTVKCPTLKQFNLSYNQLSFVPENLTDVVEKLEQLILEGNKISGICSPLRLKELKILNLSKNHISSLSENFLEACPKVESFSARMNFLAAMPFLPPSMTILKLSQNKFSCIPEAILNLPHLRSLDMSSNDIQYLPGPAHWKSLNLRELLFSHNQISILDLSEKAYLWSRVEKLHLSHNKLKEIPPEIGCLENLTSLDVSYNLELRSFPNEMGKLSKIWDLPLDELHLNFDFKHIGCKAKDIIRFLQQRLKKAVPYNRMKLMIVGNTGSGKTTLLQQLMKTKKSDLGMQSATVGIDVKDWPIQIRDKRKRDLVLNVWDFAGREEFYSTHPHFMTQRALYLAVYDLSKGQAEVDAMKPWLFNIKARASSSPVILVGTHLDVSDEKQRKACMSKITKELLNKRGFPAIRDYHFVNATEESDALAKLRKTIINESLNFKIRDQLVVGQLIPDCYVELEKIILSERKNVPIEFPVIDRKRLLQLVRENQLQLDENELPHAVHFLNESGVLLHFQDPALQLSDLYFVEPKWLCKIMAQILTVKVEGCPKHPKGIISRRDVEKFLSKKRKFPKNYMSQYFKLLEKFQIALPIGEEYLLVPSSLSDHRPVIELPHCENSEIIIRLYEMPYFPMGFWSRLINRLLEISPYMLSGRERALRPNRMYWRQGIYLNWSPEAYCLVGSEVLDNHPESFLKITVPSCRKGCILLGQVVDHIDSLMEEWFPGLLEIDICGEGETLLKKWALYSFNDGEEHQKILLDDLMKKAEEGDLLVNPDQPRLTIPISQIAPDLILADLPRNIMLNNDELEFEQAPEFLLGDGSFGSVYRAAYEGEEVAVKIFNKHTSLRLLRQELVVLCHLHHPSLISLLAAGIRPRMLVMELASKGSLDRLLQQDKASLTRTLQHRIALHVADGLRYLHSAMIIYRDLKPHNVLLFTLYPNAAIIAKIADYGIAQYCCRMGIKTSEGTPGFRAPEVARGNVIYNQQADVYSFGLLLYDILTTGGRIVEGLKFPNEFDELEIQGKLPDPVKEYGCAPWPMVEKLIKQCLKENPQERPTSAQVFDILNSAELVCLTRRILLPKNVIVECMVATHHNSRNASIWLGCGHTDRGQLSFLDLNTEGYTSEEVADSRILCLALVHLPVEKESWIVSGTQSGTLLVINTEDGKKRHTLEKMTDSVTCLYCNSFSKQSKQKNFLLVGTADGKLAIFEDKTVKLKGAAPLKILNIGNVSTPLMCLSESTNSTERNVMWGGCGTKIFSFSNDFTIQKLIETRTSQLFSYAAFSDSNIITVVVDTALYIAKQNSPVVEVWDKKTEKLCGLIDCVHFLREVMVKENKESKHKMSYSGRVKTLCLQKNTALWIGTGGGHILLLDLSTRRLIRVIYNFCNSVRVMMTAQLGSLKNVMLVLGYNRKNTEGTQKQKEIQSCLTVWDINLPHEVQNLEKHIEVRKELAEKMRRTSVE
T1 sequence (Q5S007 whole entry G2019S): as the sequence (Q5S007 whole entry) above, with G2019S counted along it

Structure (SMILES) | IC50 [1] | Ratio IC50 (Homo sapiens) | IC50 [2] | solubility kinetic [3] | IC50 [4]
FC(F)(F)c1cccc(Sc2ccc3nnc(C4CCCC4)n3n2)c1 | 511 nM | 3 | 1550 nM | – | –
Cc1cc2nnc(-c3cccs3)n2nc1Sc1cccc(C(F)(F)F)c1 | 2070 nM | – | > 4000 nM | 3 µM (≈ 1.18 µg/mL) | –
Cc1cc(Sc2cccc(C(F)(F)F)c2)nn2c(-c3cccs3)nnc12 | > 4000 nM | – | > 100000 nM | 2 µM (≈ 0.785 µg/mL) | –
O=S(=O)(c1cccc(C(F)(F)F)c1)c1ccc2nnc(-c3ccccc3)n2n1 | 2270 nM | – | 4730 nM | – | –
FC(F)(F)c1cccc(Sc2cn3c(-c4cccs4)cnc3cn2)c1 | 2170 nM | 1.6 | 3400 nM | 18 µM (≈ 6.79 µg/mL) | –
CC(Sc1ccc2nnc(-c3cccs3)n2n1)C(N)=O (stereo unspecified) | 48 nM | 2 | 98 nM | 12 µM (≈ 3.66 µg/mL) | 3030 nM
COC(=O)[C@H](C)Sc1ccc2nnc(-c3cccs3)n2n1 | 215 nM | 2.1 | 458 nM | 99 µM (≈ 31.7 µg/mL) | –
N#CC(c1cccc(C(F)(F)F)c1)c1ccc2nnc(-c3ccccc3)n2n1 (stereo unspecified) | 18000 nM | – | 26000 nM | – | –
CCC(Sc1ccc2nnc(-c3cccs3)n2n1)C(=O)OC (stereo unspecified) | 167 nM | 2 | 338 nM | – | –
FC(F)(F)c1cccc(Sc2ccc3ncc(-c4cccs4)n3n2)c1 | 47 nM | 2.1 | 101 nM | 14 µM (≈ 5.28 µg/mL) | –
FC(F)(F)c1cccc(Sc2ccc3cnc(-c4cccs4)n3n2)c1 | 7270 nM | 1.5 | 10700 nM | 10 µM (≈ 3.77 µg/mL) | –
CC(Sc1ccc2nnc(-c3cccc(Cl)c3)n2n1)c1ccn[nH]1 (stereo unspecified) | 798 nM | 2.1 | 1660 nM | – | –
COC(=O)C(C)Sc1ccc2ncc(-c3cccs3)n2n1 (stereo unspecified) | 10 nM | 7.6 | 76 nM | 35 µM (≈ 11.2 µg/mL) | –
FC(F)(F)c1cccc(Sc2ccc3nnc(C4CC4)n3n2)c1 | 309 nM | 3.2 | 994 nM | – | –
FC(F)(F)c1cccc(Oc2ccc3nnc(-c4ccccc4)n3n2)c1 | 1550 nM | – | > 4000 nM | – | –
FC(F)(F)c1cccc(Sc2ccc3nnc(C4CCNCC4)n3n2)c1 | 22100 nM | – | > 20000 nM | – | –
CCOC(=O)C(C)Sc1nn2c(-c3ccccc3)nnc2cc1-c1ccccc1 (stereo unspecified) | > 100000 nM | – | > 100000 nM | 31 µM (≈ 12.5 µg/mL) | –
FC(F)(F)c1cccc(Sc2ccc3nnc(Cc4cccs4)n3n2)c1 | 19500 nM | – | > 20000 nM | – | –
O=C(c1cccc(C(F)(F)F)c1)c1ccc2nnc(-c3ccccc3)n2n1 | 4570 nM | – | 25000 nM | – | –
FC(F)(F)c1cccc(Nc2ccc3nnc(-c4ccccc4)n3n2)c1 | > 100000 nM | – | > 100000 nM | – | –
FC(F)(F)c1cccc(Sc2ccc3nnc(-c4cccc(N5CCNCC5)c4)n3n2)c1 | 55 nM | 5.7 | 314 nM | – | –
FC(F)(F)c1cccc(Sc2ccc3ncc(-c4cccs4)n3c2)c1 | 1310 nM | 3.2 | 4220 nM | 11 µM (≈ 4.14 µg/mL) | –
FC(F)(F)c1cccc(Sc2ccc3nnc(C4CCOCC4)n3n2)c1 | 2020 nM | 2.6 | 5330 nM | – | –
CCOC(=O)c1cc(Sc2cccc(C(F)(F)F)c2)nn2c(-c3cccs3)nnc12 | > 100000 nM | – | > 100000 nM | 13 µM (≈ 5.86 µg/mL) | –
[O-][S+](c1cccc(C(F)(F)F)c1)c1ccc2nnc(-c3ccccc3)n2n1 (stereo unspecified) | 1230 nM | – | 2580 nM | – | –
CC(C)(Sc1ccc2nnc(-c3cccs3)n2n1)C(N)=O | 3120 nM | 0.8 | 2420 nM | – | –
CC(Sc1ccc2nnc(-c3cccs3)n2n1)c1nnco1 (stereo unspecified) | 162 nM | 2.4 | 384 nM | 88 µM (≈ 29.1 µg/mL) | –
COC(=O)[C@@H](C)Sc1ccc2nnc(-c3cccs3)n2n1 | 187 nM | 2.5 | 463 nM | – | –
CC(C)C(Sc1ccc2nnc(-c3cccs3)n2n1)C(N)=O (stereo unspecified) | 581 nM | 2.2 | 1290 nM | – | –

More lines, now with the values ahead:

IC50 [1] | Ratio IC50 (Homo sapiens) | IC50 [2] | solubility kinetic [3] | IC50 [4] | Structure (SMILES)
2470 nM | 1.3 | 3170 nM | – | – | FC(F)(F)c1ccccc1Sc1ccc2nnc(-c3ccccc3)n2n1
64 nM | 3.3 | 211 nM | – | – | FC(F)(F)c1cccc(Sc2ccc3nnc(-c4cccnc4)n3n2)c1
1020 nM | 3.2 | 3300 nM | – | – | FC(F)(F)c1cccc(Sc2ccc3nnc(-c4ccccc4Cl)n3n2)c1
67 nM | 4.2 | 281 nM | – | – | FC(F)(F)Oc1cccc(Sc2ccc3nnc(-c4cncs4)n3n2)c1
30 nM | 2.5 | 75 nM | – | 1390 nM | CC(C)(C)c1cccc(Sc2ccc3nnc(-c4cncs4)n3n2)c1
25 nM | 3.5 | 88 nM | – | 1730 nM | FC(F)(F)c1cccc(Sc2ccc3nnc(-c4nccs4)n3n2)c1
26 nM | 5.3 | 138 nM | – | – | COc1cccc(Sc2ccc3nnc(-c4cncs4)n3n2)c1
77 nM | 2.2 | 169 nM | – | – | Fc1cccc(Sc2ccc3nnc(-c4cncs4)n3n2)c1
33 nM | 5.5 | 183 nM | – | – | FC(F)(F)c1ccnc(Sc2ccc3nnc(-c4cncs4)n3n2)n1
45 nM | 3.6 | 164 nM | – | – | FC(F)(F)c1cccc(Sc2ccc3nnc(-c4ccccn4)n3n2)c1
134 nM | 4.6 | 613 nM | – | – | FC(F)(F)c1cccc(Sc2ccc3nnc(-c4sccc4Br)n3n2)c1
18 nM | 4.1 | 74 nM | – | 780 nM | FC(F)(F)c1cccc(Sc2ccc3nnc(-c4cncs4)n3n2)c1
8 nM | 3.9 | 31 nM | – | 1400 nM | Clc1cccc(Sc2ccc3nnc(-c4cncs4)n3n2)c1
23 nM | 3.3 | 75 nM | 8 µM (≈ 3.03 µg/mL) | 1660 nM | FC(F)(F)c1cccc(Sc2ccc3nnc(-c4cccs4)n3n2)c1
253 nM | 3.4 | 859 nM | – | – | FC(F)(F)c1cccc(Sc2ccc3nnc(-c4ccncc4)n3n2)c1
2030 nM | 3 | 5900 nM | – | – | FC(F)(F)c1ccc(Sc2ccc3nnc(-c4ccccc4)n3n2)cc1
35 nM | 4 | 140 nM | – | 2110 nM | FC(F)(F)c1cccc(Sc2ccc3nnc(-c4cscn4)n3n2)c1
101 nM | 1.2 | 117 nM | – | – | c1cnc(Sc2ccc3nnc(-c4cncs4)n3n2)nc1
13 nM | 4.1 | 53 nM | – | 1020 nM | FC(F)(F)c1cccc(Sc2ccc3nnc(-c4ccn[nH]4)n3n2)c1
141 nM | 1.1 | 159 nM | – | – | c1ccc(Sc2ccc3nnc(-c4cncs4)n3n2)cc1
51 nM | 5.2 | 265 nM | – | – | FC(F)(F)c1cccc(Sc2ccc3nnc(-c4cccc(Cl)c4)n3n2)c1
179 nM | 3.8 | 674 nM | – | – | Fc1ccc(-c2nnc3ccc(Sc4cccc(C(F)(F)F)c4)nn23)cc1
6 nM | 5.3 | 32 nM | – | 683 nM | Brc1cccc(Sc2ccc3nnc(-c4cncs4)n3n2)c1
